Laboratory results: paper PMC4955388 (Bioorganic & medicinal chemistry letters, 2016)
Where two headings read alike, the source gives them in different places.

What was measured:
[1] = Intrinsic clearance in rat hepatic microsomes and predicted hepatic clearance; assay type: in vitro ADME; details: for Rat CLHEP (predicted hepatic clearance): calculated from rat microsomal CLINT; for CLint scaled at 1 µM: rat, liver microsomes
[2] = assay type: in vivo, rat; details: 1 h; for Concentration, Plasma HPV: hepatic portal vein
Method in brief: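 Rats received 10 mg/kg test compound orally, with vehicle or co-dosed with 1-aminobenzotriazole, a pan-irreversible cytochrome P450 inhibitor. At 1 h, concentrations were measured in systemic plasma, hepatic portal vein plasma and brain.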

[3] = po 10 mg/kg with vehicle (no ABT)

| SMILES | Rat CLHEP (predicted hepatic clearance) [1] [mL/min/kg] | CLint scaled at 1 µM [1] [mL/min/kg] | Concentration, Brain ([2]; po 10 mg/kg co-dosed with ABT) | Concentration, Plasma systemic ([2]; po 10 mg/kg co-dosed with ABT) | Concentration, Plasma HPV ([2]; po 10 mg/kg co-dosed with ABT) | Concentration, Brain [2, 3] | Concentration, Plasma systemic [2, 3] | Concentration, Plasma HPV [2, 3] |
| --- | --- | --- | --- | --- | --- | --- | --- | --- |
| Cc1ccc(S(=O)(=O)n2ccc(NC(=O)c3ccccn3)c2)cc1 [11l] | 68.2 | 2700 | – | – | – | – | – | – |
| Cc1cccc(S(=O)(=O)n2ccc(NC(=O)c3ccccn3)c2)c1 [11m] | 68.8 | 4040 | – | – | – | – | – | – |
| O=C(Nc1ccn(S(=O)(=O)c2ccc(Cl)cc2)c1)c1ccccn1 [11o] | 65.9 | 1130 | – | – | – | – | – | – |
| Cc1ccc(S(=O)(=O)n2ccc(NC(=O)c3ccccn3)c2)cc1C [11r, N-(1-((3,4-Dimethylphenyl)sulfonyl)-1H-pyrrol-3-yl)picolinamide] | – | 293 | – | – | – | – | – | – |
| Cc1ccc(S(=O)(=O)n2cc(NC(=O)c3ccccn3)cn2)cc1C [11s] | 68.7 | 3800 | – | – | – | – | – | – |
| Cc1cc(S(=O)(=O)n2ccc(NC(=O)c3ccccn3)c2)ccc1Cl [11t] | 68.6 | 3440 | 175.5 ng/mg or g | 198.5 ng/mg or g | 764.5 ng/mg or g | 8.1 ng/mg or g | 7.4 ng/mg or g | 731 ng/mg or g |
